Measured values as given in ChEMBL document CHEMBL3864147, “Antioxidant and anti-inflammatory neolignans from the seeds of hawthorn” (Bioorg Med Chem Lett, 2016).

Tests used:
[1] = Antiinflammatory activity in mouse RAW264.7 cells assessed as inhibition of LPS-induced TNFalpha production at 100 uM after 24 hrs by ELISA relative to control; format: functional; settings: RAW264.7, 24 h
Outline: (§1)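 RAW264.7 cells plated at 5 × 10^5/mL, pre-treated with samples at 100, 50, 10 or 1 µM, then stimulated with LPS (100 ng/mL) for 24 h. TNF-α in the medium measured by ELISA kit per manufacturer's instructions and quantified from a standard curve; silybin as positive control.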

[2] = Antioxidant activity assessed as DPPH radical scavenging activity incubated in dark for 30 mins; format: functional
Outline: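 Samples (0.4 mM stock, 5–40 µL series) and DPPH (2 mM stock, 20 µL) in ethanol, made to 200 µL with ethanol; incubated 30 min in dark at 37 °C; absorbance at 517 nm. Ethanol replaced sample as blank.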

[3] = Antiinflammatory activity in mouse RAW264.7 cells assessed as inhibition of LPS-induced nitric oxide production after 24 hrs by Griess assay; format: functional, cell-based; settings: RAW264.7, 24 h
Outline: (§2)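 RAW264.7 cells (5 × 10^5/mL) pre-treated with samples at 100, 50, 10 or 1 µM, then LPS (100 ng/mL) for 24 h. Nitrite in medium measured by mixing with equal volume Griess reagent (1% sulfanilamide in 5% H3PO4, 0.1% N-naphthyl-ethylenediamine), 10 min at 37 °C, absorbance 540 nm; quantified against NaNO2 standard curve; minocycline as positive control.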

[4] = Antiinflammatory activity in mouse RAW264.7 cells assessed as inhibition of LPS-induced nitric oxide production at 50 uM after 24 hrs by Griess assay relative to control; format: functional; settings: RAW264.7, 24 h; outline: as §2
[5] = Antiinflammatory activity in mouse RAW264.7 cells assessed as inhibition of LPS-induced TNFalpha production at 10 uM after 24 hrs by ELISA relative to control; format: functional; settings: RAW264.7, 24 h; outline: as §1
[6] = Antiinflammatory activity in mouse RAW264.7 cells assessed as inhibition of LPS-induced nitric oxide production at 1 uM after 24 hrs by Griess assay relative to control; format: functional; settings: RAW264.7, 24 h; outline: as §2
[7] = Antioxidant activity assessed as ferric ion reducing activity by measuring Fe2+ levels using fe3+-TPTZ at 375 ug/ml after 30 mins by FRAP assay; format: functional
Outline: (§3)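 FRAP reagent: 300 mM acetate buffer pH 3.6, 10 mM TPTZ in 40 mM HCl, 20 mM FeCl3. Sample (3000, 1500, 750, 375 µg/mL solutions) mixed with reagent, 30 min at 37 °C, absorbance 593 nm. Values expressed as µM Fe2+ from FeSO4 calibration curve (5–450 µM).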

[8] = Antiinflammatory activity in mouse RAW264.7 cells assessed as inhibition of LPS-induced nitric oxide production at 10 uM after 24 hrs by Griess assay relative to control; format: functional; settings: RAW264.7, 24 h; outline: as §2
[9] = Antiinflammatory activity in mouse RAW264.7 cells assessed as inhibition of LPS-induced TNFalpha production at 50 uM after 24 hrs by ELISA relative to control; format: functional; settings: RAW264.7, 24 h; outline: as §1
[10] = Antiinflammatory activity in mouse RAW264.7 cells assessed as inhibition of LPS-induced TNFalpha production after 24 hrs by ELISA; format: functional, cell-based; settings: RAW264.7, 24 h; outline: as §1
[11] = Antiinflammatory activity in mouse RAW264.7 cells assessed as inhibition of LPS-induced TNFalpha production at 1 uM after 24 hrs by ELISA relative to control; format: functional; settings: RAW264.7, 24 h; outline: as §1
[12] = Antioxidant activity assessed as ferric ion reducing activity by measuring Fe2+ levels using fe3+-TPTZ at 750 ug/ml after 30 mins by FRAP assay; format: functional; outline: as §3
[13] = Antiinflammatory activity in mouse RAW264.7 cells assessed as inhibition of LPS-induced nitric oxide production at 100 uM after 24 hrs by Griess assay relative to control; format: functional; settings: RAW264.7, 24 h; outline: as §2
[14] = Antioxidant activity assessed as ferric ion reducing activity by measuring Fe2+ levels using fe3+-TPTZ at 3000 ug/ml after 30 mins by FRAP assay; format: functional; outline: as §3
Mus musculus = organism: Mus musculus; assay: Cytotoxicity against mouse RAW264.7 cells assessed as effect on cell viability at 100 uM preincubated for 1 hr followed by LPS stimulation measured after 24 hrs by MTT assay; format: toxicity, cell-based; settings: raw264.7, 24 h
Outline: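 RAW264.7 cells in DMEM with 10% FBS and penicillin/streptomycin at 37 °C, 5% CO2, seeded 5 × 10^5 cells/well; treated with samples (100 µM) 1 h, then LPS (100 ng/mL) 24 h. MTT (0.25 mg/mL) added for 4 h; formazan read at 540 nm; untreated cells as control.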

[15] = Antioxidant activity assessed as ABTS radical scavenging activity after 30 mins; format: functional
Outline: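 ABTS radical generated by 7 mM ABTS plus 2.4 mM potassium persulfate, 12 h dark at room temperature, diluted in ethanol to OD 0.700 at 734 nm. Samples at several concentrations mixed with ABTS+ solution, 30 min at 37 °C, read at 734 nm; ethanol blank; percent scavenging calculated relative to blank.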

[16] = Antioxidant activity assessed as ferric ion reducing activity by measuring Fe2+ levels using fe3+-TPTZ at 1500 ug/ml after 30 mins by FRAP assay; format: functional; outline: as §3

IC50 [2] [µM]	IC50 [3] [µM]	IC50 [10] [µM]	IC50 [15] [µM]	SMILES	inhibition at 100 µM [1] [%]	inhibition at 50 µM [4] [%]	inhibition at 10 µM [5] [%]	inhibition at 1 µM [6] [%]	Activity [7] [µmol/L]	inhibition at 10 µM [8] [%]	inhibition at 50 µM [9] [%]	inhibition at 1 µM [11] [%]	Activity [12] [µmol/L]	inhibition at 100 µM [13] [%]	Activity [14] [µmol/L]	Activity (Mus musculus)	Activity [16] [µmol/L]
109	> 100	76.1	10.8	COc1cc([C@H](OC)[C@@H](CO)Oc2ccc([C@@H](O)[C@H](O)CO)cc2OC)ccc1O	57.7	3.2	18.9	-1.3	29.9	-0.5	37.2	3.1	50.5	7	105	Non-Toxic	74.1
79.6	66.4	> 100	7.1	CCO[C@H](c1ccc(O[C@@H](CO)[C@@H](O)c2ccc(O)c(OC)c2)c(OC)c1)[C@@H](CO)c1ccc(O)c(OC)c1	29.2	40.2	3.1	4.7	38.6	18.2	11.4	-2.2	62.7	62.6	134	Non-Toxic	96.8
